Source: PubChem BioAssay
Results filed as inconclusive are left out.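 Rule for the calls, unless noted: active = viability at or below 27.92% in each of two runs, the all-compound median minus 4 SD; inconclusive = no clear call, values can overlap the other calls; inactive = the rest.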

Tests used:
[1] = S. cerevisiae growth inhibition in permissive medium (OD615), pilot counter-assay for S. cerevisiae lifespan shortening project, permissive growth control (AID 705;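 active = growth inhibition above 25% in both replicates, a cutoff set 3 SD above the mean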); details: OD615, 24 h, at 10 µM, hits give high values
In short: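 assay system = Saccharomyces cerevisiae strain carrying genetically modified DeaD replicative-lifespan system | technique = absorbance (optical density) at 615 nm | buffer or medium = permissive raffinose/galactose medium | timing = cells pre-grown 4 h, then 24 h compound exposure, 30 °C humidified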

[2] = S. cerevisiae growth inhibition in restrictive medium, OD615, pilot screen, restrictive growth control, yeast lifespan reduction project (AID 706;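 active = growth inhibition above a set limit, 3 SD over mean compound inhibition, in both replicates, cut at about 43% in these data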;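 note: modified DeaD lifespan yeast strain shifted to restrictive glucose medium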); details: OD615, 48 h, at 10 µM, hits give high values
In short: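 System: modified S. cerevisiae. Buffer or medium: CSMM-D glucose medium. Incubation: 4 h pre-growth plus 48 h compound exposure, 30 °C. Detection: absorbance (optical density) measured at 615 nm.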

[3] = doxorubicin toxicity protection in MRP-1 cells – H69AR cells, CellTiter-Glo, duplicate, MRP-1 activator project, pilot screen (AID 807;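 active = viability increase at or above a cutoff of the median across tested compounds plus 3 SD, cut at about 8.5% in these data, passing the limit was not always enough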;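 note: compound pretreatment 18-22 h then 72 h combined with doxorubicin; 0% = doxorubicin alone and 100% = vehicle without doxorubicin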); details: H69AR viability with doxorubicin, CellTiter-Glo luminescence; at 10 µM; hits give high values
[4] = viability of HCT116 without oncogenic beta-catenin – human colon tumor cells, pilot screen (AID 823;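 active = cell viability at or below a set limit in both duplicate runs, the limit being the all-compound median minus 4 SD, cut at about 23% in these data, passing the limit was not always enough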;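 note: 0% = wells killed by 20 µM Hyamine and 100% = untreated DMSO cell wells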); details: HCT116 beta-catenin knockout viability, CellTiter-Glo, 60 h; at 10 µM; hits give low values
[5] = viability of PTEN-null HCT116 cells – cell-based, HCT116 clonal line, CellTiter-Glo, pilot screen (AID 824); details: HCT116 PTEN-deleted viability, 60 h, at 10 µM, hits give low values;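 note: 0% = 20 µM Hyamine control and 100% = vehicle cell control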
[6] = RAM pathway blockade in budding yeast – dse1pr::URA3 reporter, 5-FOA selection, pilot screen (AID 869;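 active = inhibition over a set limit, the all-compound mean plus 3 SD, in both replicate runs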;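 note: 0% = DMSO wells with no growth and 100% = 10 µM 1-NA-PP1 with full growth; RAM network block rescues cells from 5-FOA so hits raise OD615 growth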); details: S. cerevisiae dse1pr::URA3 5-FOA growth, OD615, 2 d; at 10 µM; hits give high values; strain carries analog-sensitive mutant Cbk1 kinase
[7] = RAM signaling pathway blockade in yeast – S. cerevisiae, Pdr1DBD-CYC8 efflux-inhibited sensitized strain, primary screen (AID 1298;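 active = RAM network inhibition above 8.4% in each of two replicates, 3 SD over the compound average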;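 note: 0% = DMSO untreated cells without growth and 100% = 10 µM 1-NA-PP1 full growth; higher means more yeast growth rescued from 5-FOA killing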); details: S. cerevisiae cbk1-as DSE1-URA3 strain, 5-FOA growth OD615, 2 d; at 50 µM; hits give high values

Cc1ccc(-n2ncc3c(=O)[nH]c(SCC(=O)N4CCCC4)nc32)cc1C
inactive: growth inhibition [1] -6.01% | growth inhibition [2] -4.8% | viability increase [3] -4.32% | viability [4] 105% | viability [5] 91.8% | inhibition [6] 1.81% | RAM network inhibition [7] 1.73%

Cc1c(C(=O)NCC2CCCO2)oc2ccc(S(=O)(=O)N3CCCCC3)cc12 (configuration not stated)
inactive: growth inhibition [1] -15.5% | growth inhibition [2] -9.72% | viability increase [3] -0.95% | viability [4] 89.9% | viability [5] 92.1% | inhibition [6] 2.4% | RAM network inhibition [7] 1.2%

N#Cc1nc(-c2ccccc2F)oc1NC1CCCCC1
inactive: growth inhibition [1] -18.3% | growth inhibition [2] -17.6% | viability increase [3] -2.53% | viability [4] 87.7% | viability [5] 87.6% | inhibition [6] 0.64% | RAM network inhibition [7] 6%

COc1ccc(-c2nc(CS(=O)CC(=O)NCc3cccnc3)c(C)o2)cc1 (configuration not stated)
inactive: growth inhibition [1] 2.57% | growth inhibition [2] -2.7% | viability increase [3] -4.05% | viability [4] 89.3% | viability [5] 92.5% | inhibition [6] 1.14% | RAM network inhibition [7] 1.62%

O=C(c1ccccc1)c1ccc2nc(N3CCN(C(=O)c4ccco4)CC3)c3nncn3c2c1
inactive: growth inhibition [1] -3.47% | growth inhibition [2] 11.3% | viability increase [3] -3.94% | viability [4] 65.3% | viability [5] 72.7% | inhibition [6] 2.05% | RAM network inhibition [7] -0.16%

CCCc1cc(C(=O)NCC(C)C)no1
inactive: growth inhibition [1] -3.57% | growth inhibition [2] 13.8% | viability increase [3] 0.64% | viability [4] 109% | viability [5] 101% | inhibition [6] 1.85% | RAM network inhibition [7] 1.2%

CCOC(=O)N1CCN(C(=O)CSc2nnc(-c3ccc(C(C)(C)C)cc3)o2)CC1
inactive: growth inhibition [1] -7.79% | growth inhibition [2] 8.32% | viability increase [3] -1.07% | viability [4] 85.2% | viability [5] 83.7% | inhibition [6] 0.505% | RAM network inhibition [7] 1.1%

COc1cccc(C2NC(=O)NC(C)=C2C(=O)OCCSC)c1OC (configuration not stated)
inactive: growth inhibition [1] -3.21% | growth inhibition [2] -16.4% | viability increase [3] -0.87% | viability [4] 93.7% | viability [5] 90.6% | inhibition [6] 1.07% | RAM network inhibition [7] 2.02%

COc1ccccc1-c1nc(-c2ccccn2)no1
inactive: growth inhibition [1] -10.5% | growth inhibition [2] -2.21% | viability increase [3] -5.99% | viability [4] 45.5% | viability [5] 39.7% | inhibition [6] 0.975% | RAM network inhibition [7] 0.42%

CCCn1c(CN2CCCCC2CC)nc2c1c(=O)n(C)c(=O)n2C (configuration not stated)
inactive: growth inhibition [1] -3.98% | growth inhibition [2] -17.3% | viability increase [3] 0.61% | viability [4] 93.9% | viability [5] 90.4% | inhibition [6] 0.045% | RAM network inhibition [7] 4.81%

COC(=O)c1cc(-c2ccc(Br)cc2)on1
inactive: growth inhibition [1] 1.85% | growth inhibition [2] 1.59% | viability increase [3] -2.76% | viability [4] 102% | viability [5] 96.6% | inhibition [6] 0.09% | RAM network inhibition [7] 1.79%

COc1cc(NC(=O)c2c(-c3ccccc3Cl)noc2C)c2ncccc2c1
inactive: growth inhibition [1] -15.8% | growth inhibition [2] -18.1% | viability increase [3] -0.47% | viability [4] 60.2% | viability [5] 64.3% | inhibition [6] 2.6% | RAM network inhibition [7] 7.52%

O=S(=O)(Nc1ccc(O)cc1)c1cccc2cccnc12
inactive: growth inhibition [1] -1.12% | growth inhibition [2] -4.81% | viability increase [3] -1.95% | viability [4] 93.9% | viability [5] 87% | inhibition [6] 2.25% | RAM network inhibition [7] 0.83%

CCCS(=O)(=O)NCCc1cc2ccc(OC)cc2[nH]c1=O
inactive: growth inhibition [1] -13.2% | growth inhibition [2] -5.31% | viability increase [3] -2.79% | viability [4] 97.4% | viability [5] 90.1% | inhibition [6] 2.56% | RAM network inhibition [7] 2.19%

Cc1cc(C(=O)CN2CC(C)OC(C)C2)c(C)n1-c1ccccc1 (configuration not stated)
inactive: growth inhibition [1] 0.61% | growth inhibition [2] -5.6% | viability increase [3] -1.04% | viability [4] 97.6% | viability [5] 99.6% | inhibition [6] 1.83% | RAM network inhibition [7] 7.04%

COc1ccccc1C(=O)Nc1nnc(-c2ccc(F)cc2)o1
inactive: growth inhibition [1] -8.41% | growth inhibition [2] -13.1% | viability increase [3] 0.01% | viability [4] 101% | viability [5] 101% | inhibition [6] 0.59% | RAM network inhibition [7] 2.59%
